According to ChEMBL document CHEMBL3763072, “Structure activity relationship studies on chemically non-reactive glycine sulfonamide inhibitors of diacylglycerol lipase” (Bioorg Med Chem, 2016):
Activity calls are given as the source filed them. The rule behind the calls is not given here.

What was measured:
[1] = biological target: T1, Monoglyceride lipase (Homo sapiens) (UniProt Q99685); experiment: Inhibition of MAGL (unknown origin) at 30 uM
T1 sequence (whole entry): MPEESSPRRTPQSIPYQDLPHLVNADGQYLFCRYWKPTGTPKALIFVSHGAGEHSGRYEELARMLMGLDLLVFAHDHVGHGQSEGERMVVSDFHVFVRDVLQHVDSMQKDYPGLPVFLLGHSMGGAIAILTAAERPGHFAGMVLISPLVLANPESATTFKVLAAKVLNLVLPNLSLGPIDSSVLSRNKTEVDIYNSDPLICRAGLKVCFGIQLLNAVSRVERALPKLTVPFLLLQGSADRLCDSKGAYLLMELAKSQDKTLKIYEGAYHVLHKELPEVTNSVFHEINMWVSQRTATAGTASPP

[2] = Metabolic stability in mouse liver microsomes assessed as residual compound at 3 uM preincubated for 2 mins followed by NADPH addition measured after 10 mins by LC-MS analysis; type: ADME; details: read-out: Stability
[3] = Metabolic stability in human liver microsomes assessed as residual compound at 3 uM preincubated for 2 mins followed by NADPH addition measured after 10 mins by LC-MS analysis; type: ADME; details: read-out: Stability
[4] = Metabolic stability in rat liver microsomes assessed as residual compound at 3 uM preincubated for 2 mins followed by NADPH addition measured after 10 mins by LC-MS analysis; type: ADME; details: read-out: Stability
[5] = biological target: T2, Diacylglycerol lipase-alpha (Homo sapiens, UniProt Q9Y4D2); experiment: Inhibition of full length human C-terminal HA-tagged DAGLalpha expressed in HEK293 cell membrane using DAG as substrate incubated for 20 mins by LC-MS analysis; type: cell-based
T2 sequence (Q9Y4D2 whole entry): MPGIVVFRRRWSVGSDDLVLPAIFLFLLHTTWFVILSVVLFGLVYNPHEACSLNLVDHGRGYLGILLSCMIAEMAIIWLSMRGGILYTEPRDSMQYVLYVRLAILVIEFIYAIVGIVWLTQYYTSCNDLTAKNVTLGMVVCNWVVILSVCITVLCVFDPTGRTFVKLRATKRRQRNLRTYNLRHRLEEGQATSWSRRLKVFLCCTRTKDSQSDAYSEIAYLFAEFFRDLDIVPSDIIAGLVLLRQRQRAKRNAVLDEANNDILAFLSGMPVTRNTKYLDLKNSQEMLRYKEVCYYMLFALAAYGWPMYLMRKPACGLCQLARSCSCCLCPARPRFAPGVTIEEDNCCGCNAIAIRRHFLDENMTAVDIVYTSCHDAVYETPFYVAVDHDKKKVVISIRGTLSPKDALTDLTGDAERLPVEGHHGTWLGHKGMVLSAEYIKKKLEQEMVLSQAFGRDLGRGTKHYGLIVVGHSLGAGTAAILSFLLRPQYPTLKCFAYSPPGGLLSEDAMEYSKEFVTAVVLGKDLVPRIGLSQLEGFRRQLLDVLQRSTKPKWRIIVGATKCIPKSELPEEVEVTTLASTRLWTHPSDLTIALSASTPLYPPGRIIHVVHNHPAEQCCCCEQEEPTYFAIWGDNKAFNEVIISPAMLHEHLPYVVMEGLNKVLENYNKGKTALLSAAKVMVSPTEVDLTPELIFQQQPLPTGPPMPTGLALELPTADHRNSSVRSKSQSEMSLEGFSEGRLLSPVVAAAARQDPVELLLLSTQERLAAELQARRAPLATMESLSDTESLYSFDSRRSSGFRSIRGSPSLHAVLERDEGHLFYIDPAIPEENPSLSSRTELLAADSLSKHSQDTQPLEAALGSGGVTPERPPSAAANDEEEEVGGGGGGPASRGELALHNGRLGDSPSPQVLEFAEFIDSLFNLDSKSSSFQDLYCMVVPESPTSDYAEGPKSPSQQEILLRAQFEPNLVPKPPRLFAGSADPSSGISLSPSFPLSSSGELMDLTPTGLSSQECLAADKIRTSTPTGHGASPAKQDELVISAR
Outline: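 Cell-free DAGL-α enzyme assay run at pH 6.5. IC50 values are reported, with replicate counts (n) given per value.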

[6] = Dissociation constant, pKa of compound at pH 2 to […] by spectrophotometric titration method; type: physicochemical
physchem = details: octanol/phosphate buffer, pH 7.4
[7] = biological target: T2, Diacylglycerol lipase-alpha; experiment: Inhibition of full length human C-terminal HA-tagged DAGLalpha expressed in HEK293 cells using DAG as substrate assessed as reduction in intracellular 2-AG level incubated for 20 mins by LC-MS analysis; type: cell-based
[8] = biological target: T3, Diacylglycerol lipase-alpha (Homo sapiens) (UniProt Q9Y4D2); experiment: Ratio of IC50 for full length human C-terminal HA-tagged DAGLalpha expressed in HEK293 cells assessed as reduction in intracellular 2-AG level to IC50 for full length human C-terminal HA-tagged DAGLalpha expressed in HEK293 cell membrane; type: cell-based
T3 sequence (whole entry): T2 sequence (Q9Y4D2 whole entry)

[9] = Tmax in mouse at 10 mg/kg, po; type: ADME, organism-based; details: in vivo
[10] = Cmax in mouse at 1 mg/kg, iv; type: ADME, organism-based; design: dose 1 mg/kg, route intravenous; details: in vivo
[11] = Cmax in mouse at 10 mg/kg, ip; type: ADME, organism-based; design: dose 10 mg/kg, route intraperitoneal; details: in vivo
[12] = Clearance in mouse at 1 mg/kg, iv; type: ADME, organism-based; details: in vivo
[13] = Tmax in mouse at 10 mg/kg, ip; type: ADME, organism-based; details: in vivo
[14] = Half life in mouse at 1 mg/kg, iv; type: ADME, organism-based; details: in vivo
[15] = Half life in mouse at 10 mg/kg, ip; type: ADME, organism-based; details: in vivo
[16] = Oral bioavailability in mouse at 10 mg/kg; type: ADME, organism-based; details: in vivo
[17] = Volume of distribution at steady state in mouse at 1 mg/kg, iv; type: ADME, organism-based; details: in vivo, read-out: Vdss
Mus musculus [18] = experiment: AUC(infinity) in mouse at 10 mg/kg, ip; type: ADME, organism-based; design: dose 10 mg/kg, time infinity, route intraperitoneal; details: in vivo
[19] = biological target: T4, Nuclear receptor subfamily 1 group I member 2 (Homo sapiens, UniProt O75469); experiment: Transactivation of human PXR expressed in human HepG2 cells after […] by luciferase reporter gene assay; type: ADME, cell-based
T4 sequence (O75469 whole entry): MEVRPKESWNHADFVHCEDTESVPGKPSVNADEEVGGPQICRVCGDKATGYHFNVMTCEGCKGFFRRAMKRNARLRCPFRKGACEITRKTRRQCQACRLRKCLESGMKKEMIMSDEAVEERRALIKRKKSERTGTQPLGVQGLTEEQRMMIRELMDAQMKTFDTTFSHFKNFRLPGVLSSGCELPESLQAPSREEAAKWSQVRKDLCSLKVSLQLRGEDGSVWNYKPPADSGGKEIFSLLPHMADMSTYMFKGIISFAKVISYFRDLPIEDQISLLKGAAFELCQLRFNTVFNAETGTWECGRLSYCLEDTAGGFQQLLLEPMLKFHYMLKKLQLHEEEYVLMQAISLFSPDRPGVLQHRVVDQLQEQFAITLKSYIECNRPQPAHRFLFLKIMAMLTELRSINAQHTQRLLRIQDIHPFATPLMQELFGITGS

Mus musculus [20] = experiment: AUC(infinity) in mouse at 1 mg/kg, iv; type: ADME, organism-based; design: dose 1 mg/kg, route intravenous, time infinity; details: in vivo
[21] = AUC(infinity) in mouse at 10 mg/kg, po; type: ADME, organism-based; design: dose 10 mg/kg, route oral, time infinity; details: in vivo
Mus musculus [22] = experiment: Bioavailability in mouse at 10 mg/kg, ip; type: ADME, organism-based; details: in vivo
[23] = biological target: T5, Pancreatic triacylglycerol lipase (Sus scrofa) (UniProt P00591); experiment: Inhibition of porcine pancreatic lipase at 30 uM
T5 sequence (whole entry): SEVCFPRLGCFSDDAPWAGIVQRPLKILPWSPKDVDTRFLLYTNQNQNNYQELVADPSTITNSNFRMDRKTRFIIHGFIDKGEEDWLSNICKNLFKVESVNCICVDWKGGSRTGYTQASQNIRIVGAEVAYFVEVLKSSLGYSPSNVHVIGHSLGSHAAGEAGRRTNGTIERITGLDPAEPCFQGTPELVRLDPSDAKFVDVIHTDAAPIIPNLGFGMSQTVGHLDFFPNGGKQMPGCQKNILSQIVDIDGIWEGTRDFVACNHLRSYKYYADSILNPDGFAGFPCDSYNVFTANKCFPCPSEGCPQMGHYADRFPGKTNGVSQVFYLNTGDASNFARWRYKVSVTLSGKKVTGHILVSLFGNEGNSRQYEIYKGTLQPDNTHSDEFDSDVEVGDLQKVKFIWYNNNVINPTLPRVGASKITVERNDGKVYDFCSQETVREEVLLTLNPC

[24] = Cmax in mouse at 10 mg/kg, po; type: ADME, organism-based; design: dose 10 mg/kg, route oral; details: in vivo
[25] = biological target: T6, Diacylglycerol lipase-beta (Homo sapiens, UniProt Q8NCG7); experiment: Inhibition of DAGLbeta (unknown origin)
T6 sequence (Q8NCG7 whole entry): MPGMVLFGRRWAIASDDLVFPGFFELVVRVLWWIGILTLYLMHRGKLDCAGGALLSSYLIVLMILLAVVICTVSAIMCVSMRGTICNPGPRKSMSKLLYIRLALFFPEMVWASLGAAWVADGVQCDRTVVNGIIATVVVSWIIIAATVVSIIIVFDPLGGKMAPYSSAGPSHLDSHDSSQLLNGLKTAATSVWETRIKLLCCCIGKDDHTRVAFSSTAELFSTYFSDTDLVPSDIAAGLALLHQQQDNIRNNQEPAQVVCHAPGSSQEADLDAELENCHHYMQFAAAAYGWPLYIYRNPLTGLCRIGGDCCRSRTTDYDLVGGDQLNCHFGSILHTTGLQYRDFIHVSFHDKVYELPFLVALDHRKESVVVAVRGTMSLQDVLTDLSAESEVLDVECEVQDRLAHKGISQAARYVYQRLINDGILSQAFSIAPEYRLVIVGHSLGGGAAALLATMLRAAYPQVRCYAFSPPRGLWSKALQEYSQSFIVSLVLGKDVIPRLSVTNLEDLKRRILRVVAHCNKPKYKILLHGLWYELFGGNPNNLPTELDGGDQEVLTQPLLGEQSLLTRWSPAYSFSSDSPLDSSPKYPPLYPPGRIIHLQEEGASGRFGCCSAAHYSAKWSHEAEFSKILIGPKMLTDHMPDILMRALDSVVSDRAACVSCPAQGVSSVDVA

[26] = Half life in mouse at 10 mg/kg, po; type: ADME, organism-based; details: in vivo
Cytochrome P450 2C9 = Cytochrome P450 2C9 (Homo sapiens, UniProt P11712); experiment: Inhibition of CYP2C9 in human liver microsomes using diclofenac as substrate incubated for 10 mins by LC-MS analysis
Chain of Cytochrome P450 2C9 (P11712 whole entry): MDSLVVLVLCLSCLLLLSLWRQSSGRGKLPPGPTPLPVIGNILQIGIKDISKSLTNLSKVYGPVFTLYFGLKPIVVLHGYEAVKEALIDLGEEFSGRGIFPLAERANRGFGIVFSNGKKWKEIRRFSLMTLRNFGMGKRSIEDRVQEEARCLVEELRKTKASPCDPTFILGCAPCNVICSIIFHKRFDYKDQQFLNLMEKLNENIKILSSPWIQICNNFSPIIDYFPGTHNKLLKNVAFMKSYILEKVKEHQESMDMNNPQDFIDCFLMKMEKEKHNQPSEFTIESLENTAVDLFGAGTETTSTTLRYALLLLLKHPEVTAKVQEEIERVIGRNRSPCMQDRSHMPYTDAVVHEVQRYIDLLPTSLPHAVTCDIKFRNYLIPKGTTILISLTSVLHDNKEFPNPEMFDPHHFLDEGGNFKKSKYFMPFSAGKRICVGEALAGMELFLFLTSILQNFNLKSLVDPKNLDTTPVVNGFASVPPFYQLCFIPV

Cytochrome P450 2C19 = Cytochrome P450 2C19 (Homo sapiens, UniProt P33261); experiment: Inhibition of CYP2C19 in human liver microsomes using (S)-mephenytoin as substrate incubated for 5 mins by LC-MS analysis
Chain of Cytochrome P450 2C19 (P33261 whole entry): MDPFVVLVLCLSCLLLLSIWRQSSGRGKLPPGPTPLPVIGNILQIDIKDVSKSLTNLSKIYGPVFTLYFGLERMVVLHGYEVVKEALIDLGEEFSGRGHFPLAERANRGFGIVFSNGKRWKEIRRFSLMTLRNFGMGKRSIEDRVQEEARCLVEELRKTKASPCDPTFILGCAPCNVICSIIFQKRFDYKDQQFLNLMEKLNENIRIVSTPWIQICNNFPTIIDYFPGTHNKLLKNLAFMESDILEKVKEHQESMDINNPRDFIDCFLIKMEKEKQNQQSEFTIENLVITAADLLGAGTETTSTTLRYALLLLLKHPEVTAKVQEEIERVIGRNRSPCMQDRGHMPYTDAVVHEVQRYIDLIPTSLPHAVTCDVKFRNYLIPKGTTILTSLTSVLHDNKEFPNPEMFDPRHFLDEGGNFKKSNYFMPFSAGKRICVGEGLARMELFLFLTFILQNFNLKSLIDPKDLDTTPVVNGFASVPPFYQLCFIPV

Cytochrome P450 3A4 = Cytochrome P450 3A4 (Homo sapiens, UniProt P08684); experiment: Inhibition of CYP3A4 in human liver microsomes using midazolam as substrate incubated for 5 mins by LC-MS analysis
Chain of Cytochrome P450 3A4 (P08684 whole entry): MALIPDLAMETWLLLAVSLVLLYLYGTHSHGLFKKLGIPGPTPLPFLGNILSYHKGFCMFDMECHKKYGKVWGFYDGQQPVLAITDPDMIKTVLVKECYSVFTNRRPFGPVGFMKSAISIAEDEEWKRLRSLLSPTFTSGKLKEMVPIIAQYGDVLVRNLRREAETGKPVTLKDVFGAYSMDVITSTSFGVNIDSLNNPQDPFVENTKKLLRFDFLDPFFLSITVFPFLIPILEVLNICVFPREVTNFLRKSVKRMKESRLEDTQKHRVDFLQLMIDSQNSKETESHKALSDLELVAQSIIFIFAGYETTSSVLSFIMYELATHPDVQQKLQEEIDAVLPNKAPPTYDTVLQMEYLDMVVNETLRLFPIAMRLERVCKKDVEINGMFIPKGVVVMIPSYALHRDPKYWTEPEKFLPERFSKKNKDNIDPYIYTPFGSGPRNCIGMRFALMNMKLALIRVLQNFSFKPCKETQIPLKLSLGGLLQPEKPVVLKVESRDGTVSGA

[27] = biological target: Voltage-gated inwardly rectifying potassium channel KCNH2 (Homo sapiens, UniProt Q12809); experiment: Inhibition of human ERG expressed in HEK293 cells by thallium flux assay
Chain of Voltage-gated inwardly rectifying potassium channel KCNH2 (Q12809 whole entry): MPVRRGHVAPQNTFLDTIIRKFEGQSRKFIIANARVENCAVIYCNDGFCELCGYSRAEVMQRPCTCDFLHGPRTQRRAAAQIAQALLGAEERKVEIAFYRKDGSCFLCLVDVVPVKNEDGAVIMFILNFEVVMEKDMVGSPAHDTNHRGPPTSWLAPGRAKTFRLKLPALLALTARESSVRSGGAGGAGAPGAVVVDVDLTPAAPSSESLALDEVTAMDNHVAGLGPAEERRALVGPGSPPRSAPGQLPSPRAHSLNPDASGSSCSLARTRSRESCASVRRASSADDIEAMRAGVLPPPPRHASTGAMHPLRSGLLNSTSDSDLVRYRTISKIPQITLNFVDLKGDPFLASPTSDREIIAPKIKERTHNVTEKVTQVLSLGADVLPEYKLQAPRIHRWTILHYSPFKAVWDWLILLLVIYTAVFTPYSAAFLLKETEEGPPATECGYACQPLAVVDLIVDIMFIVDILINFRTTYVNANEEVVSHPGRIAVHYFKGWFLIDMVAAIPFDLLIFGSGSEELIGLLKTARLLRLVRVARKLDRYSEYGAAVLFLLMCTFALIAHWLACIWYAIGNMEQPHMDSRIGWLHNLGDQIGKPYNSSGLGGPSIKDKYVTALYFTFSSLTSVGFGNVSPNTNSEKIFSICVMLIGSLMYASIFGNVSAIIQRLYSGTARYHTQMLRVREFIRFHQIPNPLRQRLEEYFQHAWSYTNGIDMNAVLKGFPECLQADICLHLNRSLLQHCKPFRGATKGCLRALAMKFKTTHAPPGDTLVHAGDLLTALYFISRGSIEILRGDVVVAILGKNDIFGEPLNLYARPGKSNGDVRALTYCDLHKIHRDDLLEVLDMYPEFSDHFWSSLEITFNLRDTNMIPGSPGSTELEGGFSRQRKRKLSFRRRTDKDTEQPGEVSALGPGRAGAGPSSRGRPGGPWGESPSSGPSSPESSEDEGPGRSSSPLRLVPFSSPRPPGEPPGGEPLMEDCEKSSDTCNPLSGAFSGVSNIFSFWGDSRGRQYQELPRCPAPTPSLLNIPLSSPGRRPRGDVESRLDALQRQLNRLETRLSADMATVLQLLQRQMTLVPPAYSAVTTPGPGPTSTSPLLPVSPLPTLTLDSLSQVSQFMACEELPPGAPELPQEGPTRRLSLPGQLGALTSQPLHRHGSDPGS

Cytochrome P450 2D6 = Cytochrome P450 2D6 (Homo sapiens, UniProt P10635); experiment: Inhibition of CYP2D6 in human liver microsomes using dextromethorphan as substrate incubated for 7 mins by LC-MS analysis
Chain of Cytochrome P450 2D6 (P10635 whole entry): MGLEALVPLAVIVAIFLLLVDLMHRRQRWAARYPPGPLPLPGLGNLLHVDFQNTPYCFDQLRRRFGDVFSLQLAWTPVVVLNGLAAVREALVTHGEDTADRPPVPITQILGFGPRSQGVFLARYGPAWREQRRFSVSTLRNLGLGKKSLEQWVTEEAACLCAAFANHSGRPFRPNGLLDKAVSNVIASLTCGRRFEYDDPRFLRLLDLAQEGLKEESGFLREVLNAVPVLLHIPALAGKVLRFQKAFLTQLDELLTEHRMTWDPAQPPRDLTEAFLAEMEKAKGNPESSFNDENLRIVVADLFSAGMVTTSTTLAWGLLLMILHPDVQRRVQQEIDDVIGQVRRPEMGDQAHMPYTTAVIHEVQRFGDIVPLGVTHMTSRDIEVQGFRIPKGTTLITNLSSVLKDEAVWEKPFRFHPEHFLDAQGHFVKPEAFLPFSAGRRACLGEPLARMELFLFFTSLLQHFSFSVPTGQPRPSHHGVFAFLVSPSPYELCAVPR

O=C(O)CN(C1(c2cccc(-c3ccc(Cl)cc3Cl)c2)CCC1)S(=O)(=O)c1ccc(Cl)c(Cl)c1
inhibition [1]: inactive

CC1(C)CCc2cc(S(=O)(=O)N(CC(=O)O)Cc3cccc(-c4ccccc4)c3)ccc2O1
remaining at 10 min, 3 µM [2]: 87%
remaining at 10 min, 3 µM [3]: 77%
remaining at 10 min, 3 µM [4]: 67%

CC1(C)CCc2cc(S(=O)(=O)N(CC(=O)O)Cc3cccc4cccnc34)ccc2O1
IC50 [5]: 13.5 µM
pKa [6]: 2
logD (physchem): 0.5

C[C@H](c1ccc(-c2ccc(Cl)cc2Cl)cc1)N(CC(=O)O)S(=O)(=O)c1ccc(OC(F)F)cc1
IC50 [7]: 0.1 µM
IC50 [5]: 0.019 µM
Ratio IC50 [8]: 5

CC1(C)CCc2cc(S(=O)(=O)N(CC(=O)O)C3(c4cccc(-c5cc(Cl)cc(Cl)c5)c4)CCC3)ccc2O1
Tmax [9]: 30 min
Cmax [10]: 274 nM
inhibition [1]: inactive
Cmax [11]: 2860 nM
clearance [12]: 169 mL/min/kg
Tmax [13]: 37.8 min
remaining at 10 min, 3 µM [2]: 77%
half-life [14]: 34.8 min
half-life [15]: 79.8 min
bioavailability [16]: 88%
Vd [17]: 7.42 L/kg
AUC (Mus musculus [18]): 5.784 µM·h
Activity [19]: 140%
AUC (Mus musculus [20]): 0.173 µM·h
AUC(0-inf) [21]: 1.52 µM·h
F (Mus musculus [22]): 100%
remaining at 10 min, 3 µM [3]: 79%
remaining at 10 min, 3 µM [4]: 70%
inhibition [23]: inactive
Cmax [24]: 941 nM
IC50 [25]: 0.04 µM
half-life [26]: 59.4 min

O=C(O)CN(Cc1cccc(-c2ccccc2OC(F)(F)F)c1)S(=O)(=O)c1ccc(OC(F)F)cc1
IC50 [7]: 0.06 µM
IC50 (Cytochrome P450 2C9): 40 µM
IC50 [5]: 0.017 µM
IC50 (Cytochrome P450 2C19): 40 µM
IC50 (Cytochrome P450 3A4): 30 µM
remaining at 10 min, 3 µM [3]: 80%
remaining at 10 min, 3 µM [4]: 100%
Ratio IC50 [8]: 4
IC50 [27]: 11 µM
IC50 (Cytochrome P450 2D6): 40 µM
